# Test results: the array DNA melting data of Ke et al. (doi:10.1101/2024.01.08.574731)
# What was measured:
# [1] = melting temperature; fluorescence melt of hairpins on a sequencing array, two-state fit, raised by 9.35 °C to match UV melts; settings: sodium 0.088 M
# Method in brief: (§1)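 Cy3 fluorescence of library hairpins on a sequenced MiSeq flow cell, with annealed Cy3 and quencher oligos, was imaged in 50 mM Na-HEPES pH 8.0, 25 mM NaCl in 2.5 °C steps up to 60 °C. Signals were normalised to pre-quench Cy3 and to control variants. Melting temperature and folding enthalpy came from bootstrapped two-state fits, inverse-variance combined over four replicates. Fitted temperatures were raised by 9.35 °C to match UV melts.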
# [2] = folding enthalpy; higher = less favourable; fluorescence melt of hairpins on a sequencing array, two-state fit; settings: sodium 0.088 M
# Method in brief: as §1
Sequence,Tm [1] [°C],folding enthalpy [2] [kJ/mol]
GAACACGAAAGTGATTTC ((((((....)))..))),26.9,-51.4
GATCTGCGCGCAGATC ((((((....)))))),66.7,-213
GTCGTTGGAAACAACGGC (.(((((....))))).),55.1,-166
GATCCTATTGAGGATC ((((((....)))))),51.4,-171
TATCGGAAACGATA (((((....))))),43,-74.5
GGATTGTCGAAAGACTCC (((..(((....)))))),30.9,-66.8
GATTATGGAAACATAGTC ((.((((....)))).)),31.7,-70.2
GCTACTGGAAACAGTAGC (((((((....))))))),64,-186
GGTTAGGGAAACTTAACC (((((.(....).))))),37.6,-105
GATCAAGAACTTGATC ((((((....)))))),49.2,-160
GGCTCGCCGAAAGGCGCC (((..(((....)))))),35.7,-29.2
GATCACGAAGGTGATC ((((((....)))))),65.3,-137
GGGGTCGAAAGACCTCCC ((((((....)))..))),51.4,-48.8
GGAGCTGGAAACAGCTTC (.(((((....))))).),53.1,-111
GATCCACGAAAGTGTATC (((.(((....))).))),37.6,-101
GATCCTGTTAGGATC ((((((...)))))),55.4,-159
GTCCGTGCGAAAGCAGAC (((..(((....)))))),32.4,-57.9
GGGCACGAAAGTGATCCC ((((((....)))..))),50.3,-81
GATCTACTCGTAGATC ((((((....)))))),53.8,-210
GATCGAGTCATCGATC ((((((....)))))),60.7,-148
GCGGATGGAAACATCCAC (.(((((....))))).),45.3,-61.3
GACCCCGCGAAAGCGGTC (((..(((....)))))),28,-24.8
GAGTCCGAAAGGAGTCTC ((((((....)))..))),54.5,-105

Sequence,Tm [1] [°C],folding enthalpy [2] [kJ/mol]
GGAATCGAAAGATGTTCC ((((((....)))..))),22.8,-35.3
GCAGCACGAAAGTGTGC (((.(((....)))))),55.7,-77.9
CGAGACGGAAACGTTTCG (((.(((....))).))),49.6,-174
GGTCCAGAAATGGACC ((((((....)))))),64,-192
GGGTGCCGAAAGGCCCC (((.(((....)))))),67.2,-91.1
GCAGTGCGAAAGCATGC (((.(((....)))))),58.7,-85.5
GGCTCCGCGAAAGCGGCC (((..(((....)))))),41.4,-35.8
GTTACCGAAAGGTTAAC ((((((....))).))),41.9,-64.6
GGCAGCGGAAACGCTACC ((.((((....)))).)),54,-95.6
GGAATACGAAAGTAATCC (((.(((....))).))),40.1,-121
GCGTATGGACGC ((((....)))),51.4,-88
GCGTAAGGAAACTTACAC (.(((((....))))).),33.4,-76.8
GTGAGCCCGAAAGGGCAC (((..(((....)))))),52.5,-47
GTCACAGGAAACTGCGAC (((.(((....))).))),46.1,-121
GATCATCCAGATGATC ((((((....)))))),50.3,-157
GATCCCGAAAGGGTTATC ((((((....)))..))),27.5,-34.2
GAGCCGACGAAAGTCCTC (((..(((....)))))),27.9,-35.3
CGAAACGGAAACGTGTCG (((.(((....))).))),47.5,-132
GGGTTAGGAAACTAATCC ((.((((....)))).)),42.7,-147
GATCATATAGATGATC ((((((....)))))),45.6,-151
GCCCGCGAAAGCGAAGGC ((((((....)))..))),63.3,-104
GACAAAGGAAACTTTGTC (((((((....))))))),53.9,-183
GACAATCCGAAAGGAGTC (((..(((....)))))),32.7,-72.1

Sequence,Tm [1] [°C],folding enthalpy [2] [kJ/mol]
GCCGTGCGAAAGCTGGGC (((..((....))..))),59.5,-83.5
GTTCTGAAAAGAAC (((((....))))),47,-115
GATCCGTAATCGGATC ((((((....)))))),57,-144
GATCCACCCATGGATC ((((((....)))))),50.7,-143
GACACACGAAAGTGGGTC (((.(((....))).))),67.6,-158
GCTCTGCGAAAGCCCAGC (((..((....))..))),30.5,-38.6
GCTGGTGGAAACATCAGC ((((.((....)).)))),53.4,-165
GATCAGGCCACTGATC ((((((....)))))),60.8,-152
GGACACGAAAGTGTTCC ((((((....))).))),56,-73.1
GCCTTCGCGAAAGCGGGC (((..(((....)))))),55.1,-50.8
GGAGAGGGAAACCTCCCC ((.((((....)))).)),39.9,-67.9
GTCTCCACGAAAGTGGAC (((..(((....)))))),32.2,-30.8
GATCCGCATACGGATC ((((((....)))))),61.5,-159
GGACACGAAAGTGACTCC ((((((....)))..))),40.6,-59.5
GTGTTAGGAAACTAGCAC (((.(((....))).))),42.9,-131
GTAAACGAAAGTTTTAC ((((((....))).))),36.5,-77.2
GTTCCACGAAAGTGCAAC (((.(((....))).))),33.5,-70.9
GTTTTACCGAAAGGTAAC (((..(((....)))))),33.6,-51.7
GACCCGCGAAAGCGCGTC (((.(((....))).))),47.8,-91.7
GTGCACACGAAAGTGCAC (((..(((....)))))),60,-129
GTAACTGAAAAGTTAC ((((((....)))))),50.9,-131
GTAACCCGAAAGGGTAC (((.(((....)))))),50.1,-52.4
GGTGGTGAAAACCACC ((((((....)))))),68.2,-136
